Assay outcomes as filed in PubChem BioAssay.
Hits are enriched below; roughly 1.8% of the tested compounds scored in any of these assays.
NPY-Y1 PAM-ag = potentiates or activates human NPY-Y1 receptor. activation, % at 3.6 µM. P25929. NPY-Y1 expressing cells, potentiator/agonist activation. AID 1304. hit rate 0.37% among 220,000; in the data active means activation above about 33%, passing the limit was not always enough;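 further: cells stimulated with NPY at EC10 then isoproterenol at EC100; 0% = low agonist plus stimulus and 100% = saturating agonist plus stimulus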
Target sequence (P25929 whole entry, looked up): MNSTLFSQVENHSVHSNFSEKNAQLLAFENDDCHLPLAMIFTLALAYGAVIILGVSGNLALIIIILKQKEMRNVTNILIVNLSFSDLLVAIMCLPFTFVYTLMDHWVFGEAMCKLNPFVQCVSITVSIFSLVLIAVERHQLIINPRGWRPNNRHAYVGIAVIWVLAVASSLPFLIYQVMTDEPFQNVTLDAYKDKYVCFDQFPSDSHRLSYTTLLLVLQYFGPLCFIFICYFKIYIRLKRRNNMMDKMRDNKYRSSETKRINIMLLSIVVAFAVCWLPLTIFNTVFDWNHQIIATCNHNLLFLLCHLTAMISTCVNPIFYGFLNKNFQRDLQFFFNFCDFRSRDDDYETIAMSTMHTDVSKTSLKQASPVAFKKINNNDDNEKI
NPY Y2 blocker = blocks the human neuropeptide Y Y2 receptor; NPY-Y2 expressing cells, antagonist mode; inhibition, % at 2.7 µM; hit rate 0.99% among 140,000;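 further: 0% = vehicle with agonist challenge and 100% = reference antagonist with challenge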
NPY-Y2 PAM-ag = potentiators or agonists of human neuropeptide Y receptor Y2 | hit rate 0.45% among 220,000 | activation, % at 3.6 µM | cells expressing NPY-Y2, potentiator/agonist read-out; in the data active means activation above about 27%;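 further: cells stimulated with NPY near EC25 plus isoproterenol at EC100; 0% = vehicle plus submaximal agonist and 100% = vehicle plus saturating agonist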
NPY Y1 blocker = NPY-Y1 (human) receptor antagonism; inhibition, % at 3.6 µM; hit rate 1% among 200,000; P25929; HEK293-CNG Y1 cells, membrane potential fluorescence; NPY at EC95, then isoproterenol;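 active means inhibition above the campaign mean inhibition of all tested compounds plus 3 SD, cut at about 20% in these data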;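 further: 0% = DMSO wells given NPY plus isoproterenol and 100% = isoproterenol alone without NPY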
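Material: HEK293 cells with Y1 receptor plus CNG channel; times: compound incubation 1 h at room temperature, readout 45 min post-stimulation; signal: fluorescence, membrane potential probe; read-out basis: fluorescence ratio normalized to % inhibition between controls; benchmarks: full-block control isoproterenol-only wells, zero-block control NPY plus isoproterenol wells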
NPY-Y1 ant conf = human NPY-Y1 antagonism, confirmation; hit rate 21% among 1,200; HEK293-CNG NPY-Y1, membrane potential fluorescence, cAMP; NPY challenge against isoproterenol-raised cAMP; shares compounds with NPY Y1 blocker; inhibition, % at 3.6 µM; in the data active means inhibition above about 20%;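 further: 0% = vehicle with agonist plus stimulus and 100% = stimulus alone without agonist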
NPY2 antag ctr = counter-screen for NPY-Y1 antagonists: human NPY-Y2 antagonism | shares compounds with NPY Y1 blocker | HEK293 NPY-Y2 CNG membrane potential fluorescence; cells given NPY, then isoproterenol | inhibition, % at 3.6 µM | hit rate 28% among 1,200;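 further: 0% = DMSO with agonist challenge and 100% = reference antagonist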
* hit, by the source's call; x = no result shown. Unless noted, no stated cut-off is given here; in the data, active means inhibition above about 17%; inactive means the rest.

SMILES	NPY-Y1 PAM-ag	NPY Y2 blocker	NPY-Y2 PAM-ag	NPY Y1 blocker	NPY-Y1 ant conf	NPY2 antag ctr
CC(Oc1ccc(F)cc1)C(=O)Nc1ccc2ccccc2c1 (stereo unspecified)	-21.5	16.4	-2.2	40.6*	14.1	10.6
CCn1c(C)nc2cc(C(=O)N/N=C/c3cccc(O)c3O)ccc21	3.1	x	-15.6	-3.3	x	x
CC(=O)N(Cc1ccc(Br)cc1)c1cccc(C)c1C	-11.1	x	2.0	33.5*	1.4	5.3
O=C(NC1CCCC1)C(c1ccsc1)N(C(=O)Cc1cccs1)c1ccccc1 (stereo unspecified)	0.6	1.5	2.0	4.1	x	x
CCOc1ccc2c(c1)C(C)=CC(C)(C)N2S(=O)(=O)c1ccc(C)cc1	-28.0	x	-23.9	56.9*	39.4*	25.1*
O=C(COc1ncnc2scc(-c3ccccc3)c12)NCCN1C(=O)CSC1=O	-0.3	x	-11.5	4.4	x	x
COc1c(Cl)cc(Cl)cc1CNCCNCC(C)O (stereo unspecified)	0.7	4.5	-13.4	1.3	x	x
CO/N=C(\c1nonc1N)N1CCN(c2ccc(Cl)cc2[N+](=O)[O-])CC1	2.1	13.1	-1.8	24.1*	16.4	9.0
CSc1cc(-c2ccccc2)n(Cc2ccc(Cl)cc2Cl)c(=O)c1C#N	-13.0	1.6	-10.6	24.3*	0.0	2.0
Cc1cc(C)n2nc(C(=O)Nc3cccc(S(=O)(=O)N(C)c4ccccc4)c3)nc2n1	-11.2	x	-9.5	x	x	x
COc1ccc(C2Nc3ccccc3C(=O)N2c2ccccc2)cc1COc1ccccn1 (stereo unspecified)	7.5	4.4	-7.1	22.0*	9.7	7.2
N=c1c2c3c(sc2nc2n1CCCCC2)CCCCC3	10.3	9.3	8.1	20.4*	1.9	5.6
NC(=O)c1ccc(/C(N)=N/S(=O)(=O)c2cc(C(F)(F)F)cc(C(F)(F)F)c2)cc1	12.8	x	-13.0	x	x	x
COc1ccc(C2Nc3ccccc3C(=O)N2Cc2ccco2)cc1COc1ccc(NC(C)=O)cc1 (stereo unspecified)	-11.5	2.8	-11.6	2.8	x	x
Cc1nc(SCC(=O)c2ccc(Cl)cc2)c([N+](=O)[O-])[nH]1	-9.8	5.9	-25.1	-1.3	x	x
Cc1oc(-c2ccccc2)nc1Cn1cccc1C1=NC(c2ccccc2)CO1 (stereo unspecified)	18.4	9.7	0.0	21.6*	21.3*	23.9*
COc1ccc(N(C)S(=O)(=O)c2cccc3cccnc23)c(OC)c1	-3.7	3.4	1.6	3.2	x	x
Cc1ccc2[nH]c(=O)c3cc(C(=O)N(C)c4ccccc4C)sc3c2c1	-29.4	x	-32.5	x	x	x
Cc1cc(Cl)c(S(=O)(=O)N/N=C/c2ccc3c(c2)OCO3)c(Cl)c1	-22.5	7.1	-5.2	20.3*	8.8	13.8
COc1cccc(NC(=O)NC(C)C2CC3CCC2C3)c1 (stereo unspecified)	-8.6	x	-16.4	23.5*	2.7	34.3*
CCN(CC)CCNC(=S)NC(=O)c1cn(-c2ccccc2)nc1-c1ccc(OC)cc1	-42.9	x	-43.3	26.4*	17.2	32.3*
CCOc1ccccc1CNCc1ccc(F)cc1	-2.0	x	-0.3	7.2	x	x
Cc1cccc(Nc2nc(-c3ccc4c(c3)OCCO4)cs2)c1	4.4	-0.8	0.4	-1.8	x	x
Cc1cc(NC(=O)CSc2nc3ccccc3c(=O)n2C2CCCC2)no1	-24.3	11.5	-7.6	33.2*	1.9	12.8
CCOC(=O)c1cccc(NC(=O)CSc2nnc(COc3ccc(Cl)cc3)o2)c1	-3.6	0.4	-14.3	6.9	x	x
SMILES	NPY-Y1 PAM-ag	NPY Y2 blocker	NPY-Y2 PAM-ag	NPY Y1 blocker	NPY-Y1 ant conf	NPY2 antag ctr
O=C(Cn1c(C(=O)N2CCN(C3CCCCC3)CC2)cc2sccc21)c1ccccc1	-34.7	14.6	-35.6	22.5*	10.0	8.2
CCOC(=O)C1(CCc2ccccc2)CCN(Cc2c(O)cccc2OC)CC1	-33.1	x	-10.7	33.1*	27.1*	24.9*
COc1ccc(C(=O)NC(=S)Nc2cccc(NC(=O)c3ccco3)c2)cc1[N+](=O)[O-]	-2.8	0.0	-12.9	10.9	x	x
Cc1ccccc1OCCNC(=O)/C=C/c1ccc([N+](=O)[O-])cc1	-13.8	8.3	-6.5	20.2*	10.1	10.2
N#Cc1ccccc1Cn1cc(/C=C/[N+](=O)[O-])c2ccccc21	-10.4	2.3	1.3	4.4	x	x
CC(C)CC(COCc1cccc(Cl)c1)N1CCN(C(=O)c2ccc(C(F)(F)F)cc2)CCC1=O (stereo unspecified)	-9.3	12.9	-2.8	26.9*	14.4	7.5
CCOc1ccc(C(C(=O)NC2CCCC2)N(CCCO)C(=O)c2ccc(-c3ccccc3)[nH]2)cc1 (stereo unspecified)	10.8	x	0.4	-2.2	x	x
N=c1n(CCN2CCCC2)c2ccccc2n1CC(O)c1ccco1 (stereo unspecified)	-9.5	3.7	-4.3	4.9	x	x
O=C(NCCC1=CCCCC1)c1cc(-c2ccncc2)nc2ccccc12	-81.4	x	-70.7	26.6*	26.9*	23.4*
O=C(COc1ccc(Cl)cc1)Nc1nnc(-c2ccco2)o1	5.5	x	-11.6	2.3	x	x
COc1c(C(=O)NNC(=O)c2ccccc2)csc1Br	-2.4	x	-0.8	x	x	x
O=C(Nc1ccc2nc(-c3ccc(Br)o3)[nH]c2c1)c1cccs1	-13.8	5.9	-19.2	21.5*	2.4	7.9
COc1ccc(C(C)=O)cc1CSc1nc2ccccc2c(=O)n1-c1ccccc1	1.8	11.2	8.5	-0.1	x	x
COC(=O)c1ccccc1NC(=O)c1cccc(NC(=O)C(C)C)c1	-22.5	x	-5.0	-0.1	x	x
Cc1c(C(=O)Nc2nc3ccccc3[nH]2)oc2ccccc12	-1.4	4.9	-0.4	2.8	x	x
N=c1n(Cc2ccc(Cl)cc2)c2ccccc2n1CC(O)COc1ccccc1 (stereo unspecified)	-9.5	x	-26.3	41.3*	25.6*	22.2*
CCN(CC)c1ncnc2scc(C3COc4ccccc4O3)c12 (stereo unspecified)	-36.0	15.3	-16.1	38.0*	15.9	8.1
Cc1cc(OCC(=O)NC(C)(C)C)ccc1Cl	4.9	0.3	-6.3	-1.0	x	x
NC(=O)COC(=O)CSc1ccc2ccccc2c1	-39.2	x	-33.6	21.9*	17.3	14.4
CCOc1cccc2sc(N(CCN(CC)CC)C(=O)c3ccc(S(=O)(=O)N4CCCCC4)cc3)nc12	-4.9	x	-6.6	25.7*	3.5	4.6
Clc1ccc(-n2nnnc2-c2cnc(-c3ccncc3)nc2-c2cccs2)cc1	-57.9	15.1	-29.6	33.6*	14.2	17.9*
C/C(N)=C(/C#N)C(=O)COC(=O)CCCNC(=O)c1ccc(Cl)cc1	7.1	x	-3.6	0.5	x	x
COC(=O)c1ccccc1NC(=O)c1ccc(COc2ccc(C)c(C)c2)o1	-4.7	10.4	4.8	28.7*	9.7	11.9
Cc1cccc(C(=O)Nc2cccc(OC(=O)c3cccc(C)c3)c2)c1	-2.8	17.0	-23.6	27.4*	17.2	11.2
COC(=O)c1ccc(OC)c(CSc2nnc(-c3ccc(C(C)(C)C)cc3)o2)c1	-15.0	0.4	0.7	5.2	x	x
Nc1nc(SCC(=O)N2CCCC2)[nH]c(=O)c1NC(=O)c1cccs1	5.7	x	-6.0	x	x	x
O=C1CCC(NC(=O)c2ccccc2)C(=O)N1 (stereo unspecified)	-2.4	x	-16.4	x	x	x
CCOC(=O)C1CCN(c2ncnc3c2[nH]c2cccc(OC)c23)CC1	-20.3	-0.1	-2.0	-2.0	x	x
Cc1nc2cc(-c3sccc3-n3cccc3)nn2c(C)c1C	-60.3	2.1	-31.1	21.7*	17.4	20.4*
c1ccc(COc2ccccc2CNC2CCCC2)cc1	-14.1	x	0.1	31.8*	4.4	5.3
